Assay results from ChEMBL document CHEMBL3414451, “Discovery of a series of efficient, centrally efficacious BACE1 inhibitors through structure-based drug design” (J Med Chem, 2015).

Columns and labels:
[1] = Ratio of drug level in brain to plasma in CD1 mouse at 10 mg/kg, sc after 60 mins; type: ADME, organism-based; set-up: dose 10 mg/kg, route subcutaneous; details: brain and plasma, read-out: BPR
In short: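 Plasma and brain exposures were measured in mice 60 min after 10 mg/kg subcutaneous dosing.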

[2] = Ratio of free drug level in brain to plasma in CD1 mouse at 10 mg/kg, sc; type: ADME, organism-based; set-up: dose 10 mg/kg, route subcutaneous; details: brain and plasma
In short: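 Male CD-1 mice, 10 mg/kg sc in 5% DMSO/95% (0.5% methylcellulose). Plasma, brain and CSF were collected at 1, 4 and 7 h and analyzed by LC-MS/MS. Free fractions came from equilibrium dialysis.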

[3] = Ratio of free drug level in brain to plasma in dog; type: ADME, Canis lupus familiaris; details: brain and plasma

| Kp at 1 h [1] | Kp uu [2] | Kp uu [3] | SMILES |
| --- | --- | --- | --- |
| 3.9 | 0.92 |  | C[C@H]1C[C@H]2CSC(N)=N[C@@]2(c2ccc(F)cc2F)CO1 |
| 9.2 | 1.42 | 0.78 | NC1=N[C@@]2(c3ccc(F)cc3F)CO[C@@H](CF)C[C@H]2CS1 |
| 3.51 | 1.2 |  | NC1=N[C@@]2(c3ccc(F)cc3F)CO[C@@H](C(F)F)C[C@H]2CS1 |
